This excerpt belongs to a sample that is enriched for hits.
L major viab – reduces viability of Leishmania major promastigotes | actives 9% (n = 200,000) | inhibition, % at 10 µM | resazurin fluorescence viability | AID 1063; in the data active = inhibition above about 50%;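 note: promastigotes grown with compound for 44 hours at 28 °C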
Lipid droplet – hepatic lipid droplet formation modulation. actives 0.4% (n = 240,000). inhibition, % at 6.5 µM. AML12 mouse hepatocytes, oleate lipid droplets, BODIPY imaging. AID 1656;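 active = lipid droplet intensity inhibited by at least 50%, with more than 500 cells counted; inconclusive = wells with under 300 cells, treated as cytotoxic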
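Assay system: AML12 mouse liver cells | Compound: 6.5 µM single-point dosing | Schedule: Overnight exposure | Technique: Fluorescence imaging, 20x objective, two fields per well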
T cruzi inh – blocks replication of Trypanosoma cruzi | T. cruzi beta-gal in NIH3T3, luminescence, 90 h | inhibition, % (test concentration not listed) | actives 1.4% (n = 300,000);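 active = mean inhibition across valid replicates above about 55%, limit read from the data; inconclusive = mean below that limit but half or more replicates reach it; inactive = mean below it, under half of replicates reach it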;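 note: signal also drops with host cell toxicity which is not excluded here; higher percent means less beta-gal luminescence so fewer parasites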
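System – NIH/3T3 host cells with β-galactosidase reporter T. cruzi · Doses – single 50 nL compound addition per well in DMSO · Reagent – 5000 T. cruzi trypomastigotes/well · Medium – Low-serum DMEM with 2% FBS · Timing – ≥90 h infection period, 3 h prior cell attachment · Evaluation – parasite load inhibition, % · Technique – GalScreen luminescence, 60 min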
MPTP inh – blocks calcium-induced mitochondrial swelling; isolated mouse mitochondria, Ca2+ swelling absorbance, 30 min; inhibition, % at 10 µM; actives 1.4% (n = 360,000);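 active = inhibition of 50% or more, scaled per plate between neutral and stimulator controls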
Redox H2O2 prof – compounds producing H2O2 with reducing agent – biochemical, NIH compound library profiling, artefact control for MLSCN library redox annotation, primary screen; DTT-dependent redox cycling H2O2, phenol red/HRP absorbance; 100% = 100 µM peroxide control, 0% = buffer; activation, % at 10 µM; actives 0.03% (n = 200,000); AID 878;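 active = activation of at least 50% relative to the plate's high and low controls in the primary single-dose screen; inactive = activation below 50%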;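 note: compound incubated with DTT at 0.8 mM final as the reducing agent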
A number is an active result; n = inactive; u = inconclusive; x = no result shown.

SMILES | L major viab | Lipid droplet | T cruzi inh | MPTP inh | Redox H2O2 prof
CCOc1ccc(NC(=S)N(C)C)cc1 | x | n | n | n | x
O=C(N/N=C\c1ccccc1)c1ccccc1-n1cccc1 | n | n | n | n | n
Cc1ccc(S(=O)(=O)NCCC(=O)Nc2cccc(Cl)c2)cc1 | 52 | n | n | n | n
CCOC(=O)C1=C(c2ccccc2)N=c2s/c(=C\c3cc(OC)c(OC)c(OC)c3)c(=O)n2C1c1cccs1 (stereo unspecified) | n | x | 63 | n | n
Cc1ccccc1C(=O)NC(=S)Nc1ccc(Cc2ccncc2)cc1 | 53.1 | n | n | n | n
COc1ccc(NC(=O)OCCn2c([N+](=O)[O-])cnc2C)cc1 | 54 | n | n | n | n
CC(C)(C)c1cc(C(=O)NCCN2CCCC2)cc(C(C)(C)C)c1 | n | n | 71 | n | n
CN1CCN(S(=O)(=O)c2ccc(Sc3nnnn3-c3ccccc3)c([N+](=O)[O-])c2)CC1 | 100 | n | n | n | n
CC(=O)N1c2ccccc2Sc2ccccc21 | x | n | n | n | x
Oc1cc(CNC2CCCCC2)c(O)cc1CNC1CCCCC1 | x | x | x | n | x
COc1ccc(OC)c(NC(=O)Cc2nn(C)c(=O)c3ccccc23)c1 | n | n | n | n | n
COc1cccc(OCCCCN2CC(C)OC(C)C2)c1 (stereo unspecified) | 93.5 | n | n | n | n
O=C(CC12CC3CC(CC(C3)C1)C2)NC(=S)Nc1ccc(CN2CCOCC2)cc1 | n | n | 82 | n | n
O=C(CN1C(=O)NC2(CCCCCCC2)C1=O)N1CCc2ccccc2C1 | 68 | x | n | n | n
COc1c(C)cc(Br)cc1C(=O)Nc1ccccc1N1CCN(C(=O)c2ccccc2)CC1 | n | x | 66 | n | n
N#C/C(=C\c1ccccc1[N+](=O)[O-])C(=O)NC1CCCCC1 | 100 | n | n | n | n
CC(=O)C1=C(c2ccc(Br)cc2)C(=O)c2ccccc2C1=O | 100 | n | 55 | n | n
CC(C)=CCN1CCN(C/C(Cl)=C/c2ccccc2)CC1CCO (stereo unspecified) | x | n | n | n | x
CC1CN(c2ccc([N+](=O)[O-])cc2Cl)CCN1S(C)(=O)=O (stereo unspecified) | x | n | n | n | x
O=C(Cn1c(=O)c2c(ncn2Cc2ccccc2)n(Cc2ccccc2)c1=O)NC1CC1 | n | x | n | n | n
CCc1nnc(NC(=O)c2ccc(S(=O)(=O)N(CC)Cc3ccccc3)cc2)o1 | 99 | x | n | n | n
COCCn1c(SCC(=O)NCc2ccc3c(c2)OCO3)nc2ccccc2c1=O | n | n | n | n | n
CNC(=O)CC12CC3CC(CC(C3)C1)C2 | n | n | n | n | n
O=C(CSc1n[nH]c(-c2ccccc2O)n1)N1CCCc2ccccc21 | 74.5 | x | n | n | n
CC(C)C(c1nnnn1Cc1ccco1)N1CCN(c2cccc(Cl)c2)CC1 (stereo unspecified) | 85 | x | n | n | n
SMILES | L major viab | Lipid droplet | T cruzi inh | MPTP inh | Redox H2O2 prof
CC(C)CN(C(=O)COC(=O)c1ccc([N+](=O)[O-])s1)c1c(N)n(Cc2ccccc2)c(=O)[nH]c1=O | x | x | 63 | n | x
Cn1cc(S(=O)(=O)c2ccccc2)n(C)c1=O | n | n | n | n | n
CCOC(=O)c1c(-c2ccc(OC)cc2)oc2c1C(OC(C)=O)CCC2 (stereo unspecified) | x | x | x | n | x
Cc1ccc2[nH]c(C)c(/C=N/Nc3nc4ccccc4s3)c2c1 | n | x | 61 | n | n
Cc1cc(C)cc(C(=O)OCC(=O)NC(=O)NC2CCCC2)c1 | x | x | x | n | x
COc1ccc2cc(C(=O)Nc3ccc(F)cc3)sc(=O)c2c1OC | n | x | n | n | n
Cc1cc(Sc2nc(N)ncc2[N+](=O)[O-])ncn1 | n | n | 61 | n | n
Cc1ccc(C2=NN=C(NC(=O)CSc3nncn3C)SC2)cc1 | n | n | n | n | n
Nc1cc(=O)[nH]c(SCC(=O)NNC(=O)Cc2ccccc2)n1 | n | n | n | n | n
Cc1ccnc(NC(=O)/C=C/c2ccccc2[N+](=O)[O-])c1 | n | n | n | x | n
Clc1ccc(-c2csc3ncnc(Cl)c23)cc1 | n | n | n | n | n
Cc1ccc(S(=O)(=O)Nc2ccccc2/C=N/c2nc3ccccc3n2C(C)C)cc1 | 58 | n | x | n | n
Cc1cc(C)c(OCCN(C)Cc2ccccc2)c(Br)c1 | n | n | 57 | n | n
N#CC1=C(N)N(c2ccccc2)C2=C(C(=O)CCC2)C1c1ccsc1 (stereo unspecified) | 55.4 | n | n | n | n
COC(=O)[C@@]1(Cc2ccc(F)cc2)[C@H]2c3cc(C(=O)N4CCCC4)n(CCc4ccc(O)c(O)c4)c3C[C@H]2CN1C(=O)c1ccccc1 | 100 | n | n | x | n
Cn1c(=O)n(C)c2cc(S(=O)(=O)NCc3ccccc3)ccc21 | 99 | x | n | n | n
CCOC(=O)N1CCN(C(=O)CSc2nc(=O)n3ccc(C)cc3n2)CC1 | x | x | n | n | x
CSCCC(NS(=O)(=O)c1ccccc1F)C(=O)OCc1ccccc1Cl (stereo unspecified) | 75 | n | n | n | n
CC(=O)Nc1cccc(C(=O)OCC(=O)N(c2ccccc2)C2CCS(=O)(=O)C2)c1 (stereo unspecified) | x | x | x | n | x
O=C1CN(CC(=O)NC2CCCc3ccccc32)CCN1 (stereo unspecified) | x | n | n | n | x
Cn1cc(/C=N\O)nc2c(=O)n(-c3ccccc3)c(=O)nc1-2 | n | n | n | n | n
OC[C@@H]1CN(CCN2CCOCC2)C[C@H](n2cnc3c(NC4CCCC4)ncnc32)O1 | x | x | x | n | x
CN(C)CCCNCC(=O)NN(c1ccccc1)c1ccccc1 | x | n | n | x | x
CCOP(=O)(OCC)C(NC(=O)Nc1ccc(Cl)c(Cl)c1)C(N)=O (stereo unspecified) | n | n | n | n | n
COc1cc(COCC(O)CN2CCN(CCN3C(=O)c4cccc5cccc(c45)C3=O)CC2)cc(OC)c1OC (stereo unspecified) | n | n | n | n | n
SMILES | L major viab | Lipid droplet | T cruzi inh | MPTP inh | Redox H2O2 prof
c1ccc2c(c1)oc1c(Nc3ccc(CN4CCOCC4)cc3)ncnc12 | 89.2 | x | n | n | n
c1ccc(-c2nc(NCCCN3CCOCC3)c3ccccc3n2)cc1 | 62 | n | n | n | n
COC(=O)COc1cccc(NC(=O)c2ccccc2)c1 | n | x | n | n | n
COc1ccc(CCNC(=O)/C(C#N)=C/c2cccc(OCc3ccccc3)c2)cc1OC | 100 | n | n | n | n
Cc1ccc(NC(=S)N2CCN(S(C)(=O)=O)CC2)cc1Cl | x | n | n | n | x
CCOC(=O)c1ccc(NC(=S)N(Cc2cccnc2)Cc2ccco2)cc1 | 100.2 | n | 55.4 | n | n
CC12CCC(=O)C=C1CCC1C2C(O)CC2(C)C1CCC2(O)C(=O)COC(=O)COCC(=O)O (stereo unspecified) | x | x | x | n | x
Cc1cccc(NC(=O)CN2CCN(C(=O)CN3C(=O)NC4(CC(C)CC(C)(C)C4)C3=O)CC2)c1C (stereo unspecified) | x | x | x | n | x
O=C(Oc1ccc(Cl)cc1)N1CCCCC1 | n | n | n | n | n
O=C1c2cccc3cccc(c23)C(=O)N1CCN1CCN(C(=S)Nc2ccccc2)CC1 | 95 | n | n | n | n
